Consider 36 sequences from the array DNA melting data of Ke et al. (doi:10.1101/2024.01.08.574731).

Data set [1] is described as follows: folding enthalpy; higher = less favourable; fluorescence melt of hairpins on a sequencing array, two-state fit. As to conditions: sodium 0.088 M. The procedure, abridged: (§1)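 Bootstrapped two-state fits yielded melting temperature and folding enthalpy for library hairpins. Cy3 fluorescence, with annealed Cy3 and quencher oligos, was imaged on a sequenced MiSeq flow cell in 50 mM Na-HEPES pH 8.0, 25 mM NaCl in 2.5 °C steps up to 60 °C, and normalised to pre-quench Cy3 and to control constructs. Four replicates were combined by inverse variance, and fitted temperatures were raised by 9.35 °C to match UV melts.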

Data set [2] can be described thus: melting temperature; fluorescence melt of hairpins on a sequencing array, two-state fit, raised by 9.35 °C to match UV melts. The following applies: sodium 0.088 M. The procedure, abridged:
as §1

Turning to GAGGTTGGAAACAACTTC ((.((((....)))).)), the folding enthalpy in data set [1] was -101 kJ/mol. For the same sequence, the Tm in data set [2] was 43.4 °C.
Taken in the same sequence, the figures for GAGTAAACGAAAGTTCTC (((..(((....)))))) were -58.1 kJ/mol and 30.1 °C.
The corresponding values for GAGTACGAAAGTAACTC ((((((....))).))) are -97.7 kJ/mol and 45.4 °C.
The corresponding values for GAGTACGAAAGTAAGCTC ((((((....)))..))) are -62.2 kJ/mol and 29.3 °C.
On to GAGTACGAAAGTACCTC ((((((....))).))), for which the folding enthalpy in data set [1] is -60.5 kJ/mol. For the same sequence, the Tm in data set [2] turned out to be 47 °C.
Taken in the same sequence, the figures for GAGTACGAAAGTACTC ((((((....)))))) were -149 kJ/mol and 64.8 °C.
The corresponding values for GAGTACGAAAGTAGTCTC ((((((....)))..))) are -97.9 kJ/mol and 49.2 °C.
Taken in the same sequence, the figures for GAGTACGAAAGTATCTC ((((((....))).))) were -112 kJ/mol and 41.9 °C.
GAGTACGAAAGTATTCTC ((((((....)))..))): the folding enthalpy in data set [1] was -115 kJ/mol. Further, the Tm in data set [2] was 42.6 °C.
GAGTACGGAAACGTGTTC ((..(((....)))..)): the folding enthalpy in data set [1] is -43.8 kJ/mol. Moreover, the Tm in data set [2] came out at 22.2 °C.
Taken in the same sequence, the figures for GAGTATACGAAAGTACTC (((..(((....)))))) were -65.7 kJ/mol and 34 °C.
Taken in the same sequence, the figures for GAGTATCCGAAAGGACTC (((..(((....)))))) were -59.2 kJ/mol and 29.2 °C.
Taken in the same sequence, the figures for GAGTATGGAAACATACCC (.(((((....))))).) were -81 kJ/mol and 31.4 °C.
With GAGTATGGAAACGTACTC (((((.(....).))))), the folding enthalpy in data set [1] is -138 kJ/mol. In addition, the Tm in data set [2] came to 43.5 °C.
Taken in the same sequence, the figures for GAGTCAGAAATGACTC ((((((....)))))) were -105 kJ/mol and 54.6 °C.
Taken in the same sequence, the figures for GAGTCAGGAAACCGACTC (((((.(....).))))) were -154 kJ/mol and 46.6 °C.
As to GAGTCCGAAAGGAACCTC ((((((....)))..))), in data set [1], the folding enthalpy was -69.1 kJ/mol. In addition, in data set [2], the Tm amounted to 33 °C.
In the case of GAGTCCGAAAGGAGCCTC ((((((....)))..))), the folding enthalpy in data set [1] is -59.7 kJ/mol. In data set [2], the Tm came to 34 °C.
Taken in the same sequence, the figures for GAGTCCGAAAGGAGTCTC ((((((....)))..))) were -105 kJ/mol and 54.5 °C.
Taken in the same sequence, the figures for GAGTCCGCGAAAGCGCTC (((..(((....)))))) were -31.8 kJ/mol and 24.8 °C.
Taken in the same sequence, the figures for GAGTCCGGAAACAGACTC (((((.(....).))))) were -130 kJ/mol and 41.6 °C.
Turning to GAGTCGCGAAAGCGCTC (((.(((....)))))), the folding enthalpy in data set [1] is -64.4 kJ/mol. Besides, the Tm in data set [2] amounted to 54.6 °C.
Taken in the same sequence, the figures for GAGTCGGGAAACCGACCC (.(((((....))))).) were -45 kJ/mol and 42 °C.
GAGTCTGCGAAAGCACTC (((..(((....)))))): in data set [1], the folding enthalpy is -62.1 kJ/mol. Moreover, the Tm in data set [2] came out at 30.4 °C.
As to GAGTCTGGAAACAGGCTC (((.(((....))).))), in data set [1], the folding enthalpy was -184 kJ/mol. Moreover, in data set [2], the Tm was found to be 52.2 °C.
Taken in the same sequence, the figures for GAGTGCCCGAAAGGGCTC (((..(((....)))))) were -27.9 kJ/mol and 35.5 °C.
The corresponding values for GAGTGCGAAAGCACGCTC ((((((....)))..))) are -45.7 kJ/mol and 66.7 °C.
Taken in the same sequence, the figures for GAGTGCGAAAGCAGCTC ((((((....))).))) were -83.2 kJ/mol and 51.3 °C.
As to GAGTGCGAAAGCATACTC ((((((....)))..))), in data set [1], the folding enthalpy is -73.1 kJ/mol. In addition, the Tm in data set [2] was 43.1 °C.
The corresponding values for GAGTGCGGAAACGTACTC ((((.((....)).)))) are -181 kJ/mol and 53.9 °C.
The corresponding values for GAGTGGCGAAAGCCCCTC (((.(((....))).))) are -83.4 kJ/mol and 48.3 °C.
Taken in the same sequence, the figures for GAGTGGGAAACCACTC ((((((....)))))) were -141 kJ/mol and 60.7 °C.
Regarding GAGTGGGCGAAAGCCCTC (((..(((....)))))), in data set [1], the folding enthalpy was -34.6 kJ/mol. Also, the Tm in data set [2] worked out at 34 °C.
As to GAGTGGGGAAACCCACCC (.(((((....))))).), in data set [1], the folding enthalpy was -50.9 kJ/mol. Further, in data set [2], the Tm came out at 42.7 °C.
GAGTGTACGAAAGTACTC (((..(((....)))))): the folding enthalpy in data set [1] is -49.1 kJ/mol. Further, the Tm in data set [2] stood at 32.8 °C.
The corresponding values for GAGTGTGGAAACGCATTC ((.((.(....).)).)) are -79.6 kJ/mol and 28.5 °C.
